Source: PubChem BioAssay
The list is not random: actives were taken first. Their share in the collection is about 1.9%.
Scp1 inh: Scp-1 (human) phosphatase inhibition; Q9GZU7; hit rate 0.88% among 340,000; Recombinant Scp1, phosphopeptide, malachite green phosphate absorbance; inhibition, % at 20 µM;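 active means inhibition above about 50% at 20 µM, limit read from the data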;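 further: plate controls were DMSO wells with enzyme for no effect and wells lacking enzyme for full effect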
Target sequence (Q9GZU7 76-261 limits assumed): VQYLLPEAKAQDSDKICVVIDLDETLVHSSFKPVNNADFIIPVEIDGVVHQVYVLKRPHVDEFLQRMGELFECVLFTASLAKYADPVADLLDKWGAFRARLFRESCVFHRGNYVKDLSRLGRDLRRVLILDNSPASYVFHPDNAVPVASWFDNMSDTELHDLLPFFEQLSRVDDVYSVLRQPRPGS
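Times: enzyme reaction 45 min at room temperature, colour 5 min, stabilisation 30 min. Material: SCP-1 catalytic fragment, aa 76-261. Medium: Acidic Tris acetate buffer with magnesium and detergent. Signal: colorimetric free-phosphate detection, absorbance 630 nm. Read-out basis: % inhibition of SCP-1 phosphate liberation. Reagent: Phosphorylated 17-residue peptide substrate.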
LMPTP block: blocks human LMPTP phosphatase; recombinant LMPTP-A, OMFP fluorogenic substrate, fluorescence intensity; hit rate 0.22% among 360,000; inhibition, % at 20 µM; P24666; AID 651560;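 active means compounds that cut the enzyme signal by at least half of the control window in the single-dose screen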;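 further: plate controls were DMSO wells with enzyme plus substrate for no effect and substrate without enzyme for full effect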
Target sequence (P24666 whole entry, looked up): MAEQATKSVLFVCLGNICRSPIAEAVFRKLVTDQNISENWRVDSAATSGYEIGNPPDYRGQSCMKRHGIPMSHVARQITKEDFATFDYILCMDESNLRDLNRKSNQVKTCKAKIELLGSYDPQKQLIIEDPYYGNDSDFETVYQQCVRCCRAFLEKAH
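material = LMPTP-A | quantity = 0.625 nM enzyme | reagent = OMFP substrate, 400 µM final | buffer or medium = Bis-Tris pH 6.0, DTT, detergent | detection = endpoint fluorescence intensity from OMFP dephosphorylation | dosing = single 20 µM dose | read-out basis = % inhibition relative to no-enzyme and uninhibited control wells | control set = no-enzyme and uninhibited controls | timing = 50 min at room temperature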
STEP block: STEP (human) phosphatase inhibition; P54829; recombinant STEP, OMFP fluorogenic substrate, fluorescence; inhibition, % at 20 µM; hit rate 0.25% among 360,000;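 active means inhibition at 20 µM, scaled per plate between control wells, above about 37%, limit read from the data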;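 further: 0% = DMSO with enzyme and substrate and 100% = substrate only without enzyme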
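System: STEP phosphatase, cell-free reaction; Buffer or medium: Bis-Tris pH 6.0 buffer with DTT, detergent; Incubation: 20 min at room temperature, dark; Measured by: fluorescence, 480/540 nm.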
PP5 primary: blocks human protein phosphatase 5 activity | P53041 | purified PP5c, OMFP substrate fluorescence | inhibition, % at 6.7 µM | hit rate 0.18% among 320,000;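 active means inhibition above the campaign's mean inhibition across all tested compounds plus 3 SD, cut at about 9.5% in these data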;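 further: 0% = DMSO only and 100% = 100 µM cantharidin control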
PP1 inh: counter-screen for PP5 inhibitors: inhibitors of human PP1-alpha; AID 2235; purified PP1alpha, OMFP fluorescence; P62136; hit rate 0.9% among 320,000; inhibition, % at 6.7 µM;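 active means inhibition above the mean inhibition of all tested compounds plus 3 SD, computed separately for each screening campaign, cut at about 15% in these data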
Target sequence (P62136 whole entry, looked up): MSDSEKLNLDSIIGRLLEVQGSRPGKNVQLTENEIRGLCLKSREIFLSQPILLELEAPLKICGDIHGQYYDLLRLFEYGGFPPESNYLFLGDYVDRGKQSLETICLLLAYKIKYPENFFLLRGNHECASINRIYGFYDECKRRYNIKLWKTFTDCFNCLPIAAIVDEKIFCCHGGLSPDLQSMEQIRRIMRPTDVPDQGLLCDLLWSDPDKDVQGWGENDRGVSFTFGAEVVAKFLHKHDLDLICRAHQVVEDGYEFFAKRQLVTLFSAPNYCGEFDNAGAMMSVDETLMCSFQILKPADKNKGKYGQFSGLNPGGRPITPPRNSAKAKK
Scp1 confirm: Scp-1 (human) inhibition, single-dose confirmed | shares compounds with Scp1 inh | recombinant SCP-1 catalytic domain, phosphate release, malachite green absorbance | inhibition, % at 20 µM | hit rate 61% among 2,500 | AID 540281;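 further: plate controls were DMSO with enzyme for no effect and buffer wells lacking enzyme for full effect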
MG interference: interferes with malachite green readout, flagging false Scp-1 hits | shares compounds with Scp1 inh | Colorimetric interference counterscreen, malachite green absorbance 630 nm | apparent inhibition (interference), % at 20 µM | 2,500 tested, under 10 active | AID 540313;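 further: compounds added after enzyme reaction finished so only phosphate colour detection is probed; plate controls were DMSO wells with completed Scp-1 reaction for no effect and substrate wells lacking enzyme for full effect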
Scp1 DSF: Scp-1 (human) binding by thermal shift; shares compounds with Scp1 inh; Recombinant SCP1, Sypro Orange thermal shift Tm; thermal shift relative to vanadate control, % at 40 µM; hit rate 25% among 1,500;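 active means substances whose mean melting-temperature shift, as a percentage of the reference inhibitor's shift, reaches about 5.3%, limit read from the data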;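 further: 0% = Tm of DMSO wells and 100% = Tm with sodium orthovanadate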
The depositor's hits bear a star; . = no result shown.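 How the source made its calls, unless noted: active means inhibition of at least 30% at 20 µM; inactive means the rest.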

SMILES | Scp1 inh | LMPTP block | STEP block | PP5 primary | PP1 inh | Scp1 confirm | MG interference | Scp1 DSF
COC(=O)CSc1nc(SCc2ccccc2Cl)nc2c1CCCC2 | 53* | 5 | 2 | 3 | -4 | -5 | -3 | .
O=C(NCc1ccc2c(c1)OCO2)c1cc(-n2cnnc2)ccc1Cl | 85* | -1 | -1 | 0 | 2 | 10 | -17 | .
Cc1cc(C)cc(N(CCC#N)C(=O)COC(=O)c2ccc(OCc3c(C)noc3C)cc2)c1 | 51* | 1 | 0 | 1 | -3 | -16 | -12 | .
CCc1cccc(NC(=O)C2CCCN2S(=O)(=O)c2ccc3c(c2)n(C)c(=O)c(=O)n3C)c1 (stereo not drawn) | 27 | -1 | -2 | -1 | -2 | . | . | .
CCOc1ccc(NC(=O)Cn2cncc2-c2ccc([N+](=O)[O-])cc2)cc1 | -6 | 17 | 4 | 2 | 5 | . | . | .
Cc1cccc(C)c1NC(=O)NC1(C(=O)N2CCN3CCCC3C2)CCCCC1 (stereo not drawn) | 70* | -1 | 0 | 2 | 0 | -17 | -13 | .
Cn1c(SCC(=O)NC(=O)NCc2ccco2)nnc1-c1ccccc1 | 92* | 46 | 7 | 3 | -7 | 62* | -17 | -13
Cc1cccc(NC(=O)C2CC(=O)N(c3ccc4c(c3)OCCO4)C2)n1 (stereo not drawn) | -6 | -2 | 0 | 1 | 6 | . | . | .
O=C(Nc1ccc(Br)cc1Cl)c1cnccn1 | 68* | 0 | 2 | 2 | 0 | 55* | -23 | 8.8*
COc1ccc(OC)c(NC(=O)COC(=O)CCC2CCCC2)c1 | -8 | 2 | 4 | 3 | -2 | . | . | .
CCn1cc(C2=NCC(C)O2)c2ccccc21 (stereo not drawn) | -3 | 0 | 3 | 0 | -1 | . | . | .
CCOC(=O)c1ccc2c(c1)N(C)C(=O)c1ccccc1S2 | 53* | -1 | -2 | 3 | -6 | 3 | -10 | .
CCC(C)OC(=O)c1cc(C)nc2c(Br)cc(Br)cc12 (stereo not drawn) | -12 | 2 | 0 | 2 | -4 | . | . | .
C[C@H](O)[C@@]1(O)CC[C@H]2[C@@H]3CC[C@@H]4C[C@H](O)CC[C@]4(C)[C@H]3CC[C@@]21C | -4 | 0 | -6 | 1 | -2 | . | . | .
COc1ccccc1C(C)NC(=O)c1cc(=O)[nH]c2ccccc12 (stereo not drawn) | 74* | 1 | -2 | 3 | 0 | -2 | -8 | .
C/C=C/C=C/C(=O)N1CC2(CC(c3cccc(NC(=O)/C=C/C)c3)=NO2)C[C@@H]1C(N)=O (stereo partly drawn) | 56* | 0 | -2 | 2 | -1 | 7 | -14 | .
COc1cc(NC(=O)c2ccccc2)c(OC)cc1NC(=O)Cc1cccs1 | 71* | 24 | 2 | 0 | 0 | 66* | -16 | 8.0*
CCOC(=O)c1cnc2nc(NCc3ccc(OCc4ccccc4)cc3)[nH]n2c1=O | 71* | -1 | 4 | -2 | 5 | 91* | 0 | 0
CCOc1ccccc1C(=O)N(C)Cc1cc2cc(OC)ccc2[nH]c1=O | 51* | -1 | 1 | 0 | -3 | -20 | -21 | .
O=C(CSc1ccccc1)Nc1nccs1 | -13 | 9 | 0 | 1 | -5 | . | . | .
Cc1ccc(C(=O)O)c(C(=O)Nc2nc(C)cs2)c1 | -7 | -1 | 3 | -2 | 3 | . | . | .
CC1CCc2sc(C(=O)N/N=C/c3ccc([N+](=O)[O-])cc3)cc2C1 (stereo not drawn) | 72* | 36 | 30 | 3 | 4 | 69* | -14 | 4
Cc1ccc(/C(O)=C2\C(=O)C(=O)N(c3cc(C)on3)C2c2cccc(Br)c2)cc1 (stereo not drawn) | -10 | 1 | 6 | 2 | 5 | . | . | .
CC(NC(=O)c1ccc(Br)o1)c1ccccc1 (stereo not drawn) | 4 | -1 | -2 | -1 | 3 | . | . | .
N=C1S/C(=C\c2ccccc2F)C(=O)N1c1ccc(F)cc1 | 87* | 38 | 18 | 4 | -1 | -6 | -9 | .
SMILES | Scp1 inh | LMPTP block | STEP block | PP5 primary | PP1 inh | Scp1 confirm | MG interference | Scp1 DSF
C[C@@H]1CC=C[C@@H]2[C@H]1C(=O)N(Cc1ccccc1)[C@H]2c1cccc(C#Cc2ccccc2)c1 | 70* | 5 | 2 | . | . | 42* | -22 | -16
O=C1C=C(Nc2ccccc2C(=O)O)c2ccccc2C1=O | 17 | 8 | 6 | 1 | 7 | . | . | .
Cc1ccc([N+](=O)[O-])cc1NC(=O)Cc1cccs1 | 67* | 26 | 0 | 2 | -2 | 60* | -22 | 5.9*
O=C(CCCCn1c(=S)[nH]c2ccsc2c1=O)NCc1ccc2c(c1)OCO2 | 59* | 17 | 12 | -3 | -5 | -18 | -25 | .
O=C(CSc1nnc(CNC(=O)c2c(F)cccc2F)o1)NCc1ccco1 | 68* | 2 | 2 | 0 | -1 | 33* | 3 | -22
O=C(/C=C/c1ccco1)N1CCN(S(=O)(=O)c2ccc(F)c(F)c2F)CC1 | 8 | -1 | 1 | 0 | 2 | . | . | .
Cc1ccc(-c2nc(N=Nc3ccc(O)cc3)n[nH]2)cc1 | -2 | 1 | -2 | 3 | 4 | . | . | .
O=C(O)CCNc1ccc(Cl)cc1 | 52* | 1 | 1 | 1 | -2 | 43* | -14 | -21
Cc1cc(C(=O)NNC(=O)c2cccc([N+](=O)[O-])c2)n[nH]1 | -6 | -2 | 2 | 0 | -3 | . | . | .
CCOc1ccc(S(=O)(=O)NCCC(=O)N2CCCC(C)C2)cc1 (stereo not drawn) | -6 | -10 | 1 | 0 | -1 | . | . | .
CCOc1ccc(C2=NNC(c3cccs3)=Nc3ccc(OC)cc32)cc1OCC | 5 | 0 | 2 | 2 | -1 | . | . | .
COc1ccc(S(=O)(=O)NCCC(=O)NC2CCCCC2C)cc1[N+](=O)[O-] (stereo not drawn) | 56* | 8 | 9 | . | . | 46* | -14 | 5.3*
CC12CCC(=O)N1C(C(=O)NCCc1ccccc1)CS2 (stereo not drawn) | -8 | 0 | -2 | . | . | . | . | .
O=C(CSc1nc2sccc2c(=O)[nH]1)N1CCN(c2ccccc2)CC1 | 109* | 5 | 0 | -1 | 0 | 59* | -11 | -12
COc1ccc2oc(=Nc3ccc(C(=O)O)cc3)c(C(=O)NCc3ccco3)cc2c1 | -9 | 1 | -3 | -4 | -4 | . | . | .
C#CCN1C(=O)S/C(=C\c2ccc(-c3ccc(Cl)c(C(=O)O)c3)o2)C1=O | 38 | 0 | 14 | 0 | 7 | . | . | .
O=C(Cn1cnc2scc(-c3cccc([N+](=O)[O-])c3)c2c1=O)NCc1ccco1 | 78* | 21 | 8 | 0 | 7 | 70* | -11 | 11*
CCOC(=O)Cc1nn(Cc2nc(-c3ccc(C#N)cc3)cs2)c(=O)c2ccccc12 | -18 | 3 | 1 | 3 | -1 | . | . | .
